pIC50, pKi: −log10 of the molar value. Blank lines part the entries; values can stand above or below the compound they belong to. Active and inactive are the calls of the source. The rule behind the calls is not given here.
Experiments:
[1] = Cmax in rat at 10 mg/kg, po by LC-MS-MS analysis; assay type: ADME, organism-based; design: dose 10 mg/kg, route oral; settings: in vivo
[2] = target: T1, C-C chemokine receptor type 3 (Homo sapiens) (UniProt P51677); test: Binding affinity against CCR3 at 25 uM
T1 sequence (whole entry): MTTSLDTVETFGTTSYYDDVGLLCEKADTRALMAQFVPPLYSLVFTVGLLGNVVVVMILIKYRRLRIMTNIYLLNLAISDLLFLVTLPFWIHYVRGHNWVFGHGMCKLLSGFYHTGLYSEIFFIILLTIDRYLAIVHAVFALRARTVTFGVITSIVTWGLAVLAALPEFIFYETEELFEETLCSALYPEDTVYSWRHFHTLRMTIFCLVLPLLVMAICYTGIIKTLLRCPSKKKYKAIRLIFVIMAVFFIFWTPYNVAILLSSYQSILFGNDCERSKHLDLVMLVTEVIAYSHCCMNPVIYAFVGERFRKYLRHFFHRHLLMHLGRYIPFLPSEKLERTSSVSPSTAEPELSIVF

[3] = target: T2, CX3C chemokine receptor 1 (Homo sapiens) (UniProt P49238); test: Binding affinity against CX3CR1 at 25 uM
T2 sequence (whole entry): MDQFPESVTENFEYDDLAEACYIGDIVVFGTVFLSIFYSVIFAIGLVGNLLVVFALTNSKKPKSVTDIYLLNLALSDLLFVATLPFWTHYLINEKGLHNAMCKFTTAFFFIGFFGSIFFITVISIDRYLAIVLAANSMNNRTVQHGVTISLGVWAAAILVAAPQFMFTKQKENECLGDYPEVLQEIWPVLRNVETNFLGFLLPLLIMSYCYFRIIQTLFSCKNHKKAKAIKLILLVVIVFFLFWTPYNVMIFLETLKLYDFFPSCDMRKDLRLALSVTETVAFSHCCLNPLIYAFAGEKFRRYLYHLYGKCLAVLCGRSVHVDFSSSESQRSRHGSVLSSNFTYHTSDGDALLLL

[4] = AUC (last) in dog at 6.7 mg/kg, po by LC-MS-MS analysis; assay type: ADME, organism-based, Canis lupus familiaris; design: time 0 - last, dose 6.7 mg/kg, route oral; settings: plasma
Outline: (§1)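 Single oral dose of 6.7 mg/kg given to dogs as a suspension/solution in 0.5% methocel vehicle. AUC was taken to the last sampled time point.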

Canis familiaris [5] = test: Cardiotoxicity in anesthetized dog assessed as effect on ECG morphology up to 10 mg/kg, iv; assay type: toxicity, organism-based, Canis lupus familiaris; design: dose 10 mg/kg, route intravenous; settings: in vivo
[6] = Oral bioavailability in rat at 10 mg/kg by LC-MS-MS analysis; assay type: ADME, organism-based; settings: in vivo
Canis familiaris [7] = test: Toxicity in anesthetized dog assessed as effect on cardiohemodynamic parameters up to 10 mg/kg, iv; assay type: organism-based, Canis lupus familiaris; design: dose 10 mg/kg, route intravenous; settings: in vivo
[8] = target: T3, C-C chemokine receptor type 1 (Homo sapiens) (UniProt P32246); test: Binding affinity against CCR1 at 25 uM
T3 sequence (whole entry): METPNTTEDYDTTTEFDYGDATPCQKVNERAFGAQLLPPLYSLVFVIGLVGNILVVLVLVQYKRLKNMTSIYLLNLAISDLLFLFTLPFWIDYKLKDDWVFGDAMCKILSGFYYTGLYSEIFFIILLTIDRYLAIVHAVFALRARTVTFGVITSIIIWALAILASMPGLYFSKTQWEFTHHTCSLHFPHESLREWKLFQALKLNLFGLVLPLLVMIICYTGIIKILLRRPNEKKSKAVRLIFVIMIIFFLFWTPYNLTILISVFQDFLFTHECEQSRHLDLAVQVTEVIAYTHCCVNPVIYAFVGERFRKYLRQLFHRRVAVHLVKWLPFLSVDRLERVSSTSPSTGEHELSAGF

[9] = Oral bioavailability in mouse at 10 mg/kg by LC-MS-MS analysis; assay type: ADME, organism-based; settings: in vivo
Mus musculus [10] = test: Inhibition of thioglycollate-induced peritonitis in po dosed human CCR2 knock-in/murine CCR2 knockout mouse assessed as inhibition of leukocytes, monocytes/macrophages and T-lymphocytes influx in to peritoneal cavity administered as bid; assay type: functional
[11] = Plasma concentration in Hartley guinea pig up to cumulative dose of 10 mg/kg, iv by LC-MS-MS analysis; assay type: ADME, organism-based, Cavia porcellus; design: dose 10 mg/kg, route intravenous; settings: in vivo
Outline: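 Plasma drug level was taken from the anesthetized guinea pig QTc study. Dosing was cumulative i.v. (0.1, 0.3, 1, 3, 10 mg/kg), each dose a 5 min infusion at 20 min intervals, up to 10 mg/kg.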

[12] = AUC (last) in mouse at 10 mg/kg, po by LC-MS-MS analysis; assay type: ADME, organism-based; design: time 0 - last, dose 10 mg/kg, route oral; settings: plasma
[13] = Cmax in mouse at 10 mg/kg, po by LC-MS-MS analysis; assay type: ADME, organism-based; design: dose 10 mg/kg, route oral; settings: in vivo
[14] = Oral bioavailability in monkey at 7.2 mg/kg by LC-MS-MS analysis; assay type: ADME, organism-based, Macaca mulatta; settings: rhesus monkey, in vivo
[15] = AUC (last) in monkey at 7.2 mg/kg, po by LC-MS-MS analysis; assay type: ADME, organism-based, Macaca mulatta; design: time 0 - last, dose 7.2 mg/kg, route oral; settings: rhesus monkey, plasma
[16] = Oral bioavailability in dog at 6.7 mg/kg by LC-MS-MS analysis; assay type: ADME, organism-based, Canis lupus familiaris; settings: in vivo; outline: as §1
Cavia porcellus [17] = test: Cardiotoxicity in anesthetized Hartley guinea pig assessed as prolongation of corrected QT interval up to cumulative dose of 10 mg/kg, iv by electrocardiographic analysis; assay type: toxicity, organism-based; design: dose 10 mg/kg, route intravenous; settings: in vivo
Outline: (§2)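 Anesthetized guinea pigs received cumulative i.v. doses of 0.1, 0.3, 1, 3 and 10 mg/kg, each as a 5 min infusion at 0, 20, 40, 60 and 80 min. QTc was recorded at each time point as percent change from each animal's baseline. Mean ± SEM, n = 3.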

[18] = target: C-X-C chemokine receptor type 4 (Homo sapiens) (UniProt P61073); test: Binding affinity against CXCR4 at 25 uM
Sequence of C-X-C chemokine receptor type 4 (Homo sapiens) (P61073 whole entry): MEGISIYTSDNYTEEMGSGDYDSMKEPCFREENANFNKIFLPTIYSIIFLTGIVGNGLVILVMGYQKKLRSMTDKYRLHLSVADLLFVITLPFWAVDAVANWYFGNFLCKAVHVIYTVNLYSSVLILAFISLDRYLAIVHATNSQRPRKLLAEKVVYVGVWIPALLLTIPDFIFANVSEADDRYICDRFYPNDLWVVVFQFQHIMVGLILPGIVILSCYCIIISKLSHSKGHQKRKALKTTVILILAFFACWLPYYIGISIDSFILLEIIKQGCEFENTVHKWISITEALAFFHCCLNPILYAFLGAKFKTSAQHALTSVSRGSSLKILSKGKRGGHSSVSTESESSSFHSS

[19] = Cmax in dog at 6.7 mg/kg, po by LC-MS-MS analysis; assay type: ADME, organism-based, Canis lupus familiaris; design: dose 6.7 mg/kg, route oral; settings: in vivo; outline: as §1
Canis familiaris [20] = test: Toxicity in anesthetized dog assessed as effect on functional respiratory parameters up to 10 mg/kg, iv; assay type: organism-based, Canis lupus familiaris; design: dose 10 mg/kg, route intravenous; settings: in vivo
[21] = target: C-C chemokine receptor type 5 (Homo sapiens) (UniProt P51681); test: Binding affinity against CCR5 at 25 uM
Sequence of C-C chemokine receptor type 5 (Homo sapiens) (P51681 whole entry, looked up): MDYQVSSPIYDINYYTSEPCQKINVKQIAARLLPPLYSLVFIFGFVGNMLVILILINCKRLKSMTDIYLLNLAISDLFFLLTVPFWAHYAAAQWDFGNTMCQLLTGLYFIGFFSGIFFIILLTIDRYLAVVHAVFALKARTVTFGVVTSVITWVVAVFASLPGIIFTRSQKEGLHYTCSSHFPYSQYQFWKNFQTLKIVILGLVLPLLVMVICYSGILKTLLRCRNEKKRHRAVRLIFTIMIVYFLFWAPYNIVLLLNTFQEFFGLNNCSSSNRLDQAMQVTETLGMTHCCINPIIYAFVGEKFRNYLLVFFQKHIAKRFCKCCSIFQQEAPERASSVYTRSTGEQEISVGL

[22] = target: T4, C-X-C chemokine receptor type 1 (Homo sapiens) (UniProt P25024); test: Binding affinity against CXCR1 at 25 uM
T4 sequence (whole entry): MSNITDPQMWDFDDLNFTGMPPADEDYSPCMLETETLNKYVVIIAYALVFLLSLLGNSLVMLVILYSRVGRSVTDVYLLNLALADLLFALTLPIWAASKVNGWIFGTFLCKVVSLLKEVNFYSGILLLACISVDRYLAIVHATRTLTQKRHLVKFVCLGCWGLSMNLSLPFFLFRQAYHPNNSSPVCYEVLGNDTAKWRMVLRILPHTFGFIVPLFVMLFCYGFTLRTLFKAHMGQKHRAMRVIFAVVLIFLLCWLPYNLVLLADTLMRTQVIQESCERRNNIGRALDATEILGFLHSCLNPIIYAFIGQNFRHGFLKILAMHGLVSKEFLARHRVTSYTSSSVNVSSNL

[23] = target: T5, C-X-C chemokine receptor type 2 (Homo sapiens) (UniProt P25025); test: Binding affinity against CXCR2 at 25 uM
T5 sequence (whole entry): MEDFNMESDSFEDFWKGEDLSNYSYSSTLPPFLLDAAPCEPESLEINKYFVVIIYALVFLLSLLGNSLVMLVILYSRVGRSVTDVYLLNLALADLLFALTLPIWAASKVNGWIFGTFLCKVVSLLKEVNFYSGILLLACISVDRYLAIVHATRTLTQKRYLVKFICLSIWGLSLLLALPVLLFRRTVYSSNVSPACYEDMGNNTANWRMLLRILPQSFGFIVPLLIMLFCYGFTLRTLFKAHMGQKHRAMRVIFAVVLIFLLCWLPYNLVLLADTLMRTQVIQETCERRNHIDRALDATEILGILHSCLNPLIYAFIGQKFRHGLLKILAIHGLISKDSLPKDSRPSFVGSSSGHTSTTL

[24] = target: T6, C-C chemokine receptor type 4 (Homo sapiens) (UniProt P51679); test: Binding affinity against CCR4 at 25 uM
T6 sequence (whole entry): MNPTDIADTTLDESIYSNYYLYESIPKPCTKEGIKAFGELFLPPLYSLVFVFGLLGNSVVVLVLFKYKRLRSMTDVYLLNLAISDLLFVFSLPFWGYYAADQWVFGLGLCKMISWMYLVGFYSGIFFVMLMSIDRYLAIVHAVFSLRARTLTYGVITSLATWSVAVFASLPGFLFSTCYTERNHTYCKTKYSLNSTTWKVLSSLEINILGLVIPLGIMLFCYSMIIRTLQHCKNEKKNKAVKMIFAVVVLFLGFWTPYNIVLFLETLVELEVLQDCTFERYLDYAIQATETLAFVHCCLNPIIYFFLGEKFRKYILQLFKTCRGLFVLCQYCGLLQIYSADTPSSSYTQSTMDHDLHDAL

Canis familiaris [25] = test: Toxicity in anesthetized dog assessed as effect on electrophysiological parameters up to 10 mg/kg, iv; assay type: organism-based, Canis lupus familiaris; design: dose 10 mg/kg, route intravenous; settings: in vivo
[26] = target: C-C chemokine receptor type 2 (Mus musculus, UniProt P51683); test: Binding affinity to mouse CCR2
Sequence of C-C chemokine receptor type 2 (P51683 whole entry): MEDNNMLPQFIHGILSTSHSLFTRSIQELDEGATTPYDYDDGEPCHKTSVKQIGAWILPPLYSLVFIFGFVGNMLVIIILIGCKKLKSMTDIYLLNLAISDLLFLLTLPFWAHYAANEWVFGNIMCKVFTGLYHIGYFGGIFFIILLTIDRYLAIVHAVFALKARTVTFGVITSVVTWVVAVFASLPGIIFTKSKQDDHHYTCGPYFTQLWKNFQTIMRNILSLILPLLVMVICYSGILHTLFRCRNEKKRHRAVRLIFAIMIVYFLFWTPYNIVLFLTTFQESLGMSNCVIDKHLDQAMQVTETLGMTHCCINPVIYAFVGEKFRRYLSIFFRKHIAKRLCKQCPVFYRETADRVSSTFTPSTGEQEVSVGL

[27] = Cmax in monkey at 7.2 mg/kg, po by LC-MS-MS analysis; assay type: ADME, organism-based, Macaca mulatta; design: dose 7.2 mg/kg, route oral; settings: rhesus monkey, in vivo
Mus musculus [28] = test: Antiasthamatic activity in ovalbumin-sensitized mouse model assessed as inhibition of airway eosinophil infiltration at 10 mg/kg, po bid; assay type: functional
[29] = AUC (last) in rat at 10 mg/kg, po by LC-MS-MS analysis; assay type: ADME, organism-based; design: time 0 - last, dose 10 mg/kg, route oral; settings: plasma
Cavia porcellus [30] = test: Cardiotoxicity in anesthetized-Hartley guinea pig assessed as prolongation of corrected QT interval up to cumulative dose of 10 mg/kg, iv by electrocardiographic analysis; assay type: toxicity, organism-based; design: dose 10 mg/kg, route intravenous; settings: in vivo; outline: as §2
Cavia porcellus [31] = test: Cardiotoxicity in iv dosed anesthetized-Hartley guinea pig assessed as prolongation of corrected QT interval by electrocardiographic analysis; assay type: toxicity, organism-based; settings: in vivo; outline: as §2
[32] = target: Voltage-gated inwardly rectifying potassium channel KCNH2 (Homo sapiens, UniProt Q12809); test: Displacement of [3H]-astemizole from human ERG expressed in HEK293 cells after 1 hr by scintillation counting analysis; assay type: cell-based
Sequence of Voltage-gated inwardly rectifying potassium channel KCNH2 (Q12809 whole entry): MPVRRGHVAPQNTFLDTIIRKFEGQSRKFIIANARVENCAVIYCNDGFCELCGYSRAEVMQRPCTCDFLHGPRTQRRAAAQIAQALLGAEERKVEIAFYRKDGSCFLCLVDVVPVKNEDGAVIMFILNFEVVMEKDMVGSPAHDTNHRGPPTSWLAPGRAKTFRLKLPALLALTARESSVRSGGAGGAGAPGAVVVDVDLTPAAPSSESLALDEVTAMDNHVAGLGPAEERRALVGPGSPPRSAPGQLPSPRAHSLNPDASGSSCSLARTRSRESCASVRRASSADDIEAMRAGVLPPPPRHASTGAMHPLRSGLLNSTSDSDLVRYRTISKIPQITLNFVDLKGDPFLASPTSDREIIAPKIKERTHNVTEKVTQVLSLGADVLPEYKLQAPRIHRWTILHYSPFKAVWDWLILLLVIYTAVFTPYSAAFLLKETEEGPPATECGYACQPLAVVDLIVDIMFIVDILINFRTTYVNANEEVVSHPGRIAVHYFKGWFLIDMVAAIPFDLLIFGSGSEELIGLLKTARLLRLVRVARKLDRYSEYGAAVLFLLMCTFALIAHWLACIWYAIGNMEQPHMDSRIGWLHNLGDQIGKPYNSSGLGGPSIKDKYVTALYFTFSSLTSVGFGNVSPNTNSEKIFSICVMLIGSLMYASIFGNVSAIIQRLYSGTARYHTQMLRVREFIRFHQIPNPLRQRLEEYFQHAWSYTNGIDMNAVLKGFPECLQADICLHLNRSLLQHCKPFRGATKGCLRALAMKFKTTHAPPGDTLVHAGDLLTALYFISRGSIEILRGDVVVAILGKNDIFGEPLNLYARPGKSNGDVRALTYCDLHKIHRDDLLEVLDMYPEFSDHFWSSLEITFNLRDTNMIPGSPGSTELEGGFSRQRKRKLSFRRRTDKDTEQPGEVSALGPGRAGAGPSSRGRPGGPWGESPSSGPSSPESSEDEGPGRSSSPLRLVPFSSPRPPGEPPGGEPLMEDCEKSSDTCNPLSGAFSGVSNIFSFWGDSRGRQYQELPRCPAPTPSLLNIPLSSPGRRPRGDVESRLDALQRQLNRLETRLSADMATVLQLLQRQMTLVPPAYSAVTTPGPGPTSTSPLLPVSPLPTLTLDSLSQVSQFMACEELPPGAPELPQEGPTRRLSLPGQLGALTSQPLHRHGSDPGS

hERG (KCNH2) = hERG (KCNH2) (Homo sapiens, UniProt Q12809); test: Inhibition of human ERG expressed in HEK-293 cells assessed as K+-selective outward current at 3 uM at -80 mV holding potential after 5 mins by voltage patch-clamp method; assay type: cell-based, HEK293; settings: HEK-293 cells expressing human ERG
Sequence of hERG (KCNH2) (Q12809 whole entry): as above

Cmax [1]: 100 ng/mL | inhibition [2]: inactive | inhibition [3]: inactive | AUC(0-t) [4]: 5890 ng·h/mL | bioavailability [6]: 15.3% | inhibition [8]: inactive | bioavailability [9]: 19% | concentration [11]: 26 µM | AUC(0-t) [12]: 204 ng·h/mL | Cmax [13]: 74 ng/mL | bioavailability [14]: 25.4% | AUC(0-t) [15]: 3060 ng·h/mL | bioavailability [16]: 70.2% | inhibition [18]: inactive | Cmax [19]: 1620 ng/mL | inhibition [21]: inactive | inhibition [22]: inactive | inhibition [23]: inactive | inhibition [24]: inactive | pKi [26]: 5.02 | Cmax [27]: 740 ng/mL | AUC(0-t) [29]: 416 ng·h/mL
SMILES: O=C(CNC(=O)c1cccc(C(F)(F)F)c1)NC1CN([C@H]2CC[C@@](O)(c3cncs3)CC2)C1 [JNJ-41443532]
Activity (Canis familiaris [5]): Non-toxic | Activity (Canis familiaris [7]): Non-toxic | ED50 (Mus musculus [10]): 3 mg/kg | inhibition (Mus musculus [10]): Dose-dependent effect | Activity (Cavia porcellus [17]): Non-toxic | Activity (Canis familiaris [20]): Non-toxic | Activity (Canis familiaris [25]): Non-toxic | inhibition in vivo at 10 mg/kg (Mus musculus [28]): 89%

SMILES: COc1ccc([C@]2(O)CC[C@H](N3CC(NC(=O)CNC(=O)c4cccc(C(F)(F)F)c4)C3)CC2)cn1
Activity (Cavia porcellus [30]): 6% | Activity (Cavia porcellus [31]): Dose-dependent effect

concentration [11]: 10 µM
SMILES: CC(C)c1ncc([C@]2(O)CC[C@H](N3CC(NC(=O)CNC(=O)c4cccc(C(F)(F)F)c4)C3)CC2)s1
Activity (Cavia porcellus [17]): Non-toxic | pIC50 [32]: < 4.30 | inhibition at 5 min, 3 µM (hERG (KCNH2)): 35%

concentration [11]: 3 µM
SMILES: CC(C)Oc1ncc([C@]2(O)CC[C@H](N3CC(NC(=O)CNC(=O)c4cccc(C(F)(F)F)c4)C3)CC2)s1
Activity (Cavia porcellus [17]): Non-toxic | pIC50 [32]: 4.55 | inhibition at 5 min, 3 µM (hERG (KCNH2)): 49%

From ChEMBL document CHEMBL2203263, “Discovery of a 4-Azetidinyl-1-thiazoyl-cyclohexane CCR2 Antagonist as a Development Candidate” (ACS Med Chem Lett, 2012)
